MIC and IC50 data for three compounds are collected here from ChEMBL document CHEMBL4425091, “Bafilomycins and Odoriferous Sesquiterpenoids from Streptomyces albolongus Isolated from Elephas maximus Feces” (J Nat Prod, 2016).

≈ marks a conversion by molar mass, not a printed value.

The subject of assay [1] is Bacillus spizizenii. Put plainly: Antibacterial activity against Bacillus subtilis ATCC 6633 after 24 hrs by MTT based microbroth dilution assay. The format is functional. The settings on record: ATCC 6633, 24 h. In a few lines:
(§1)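 Two-fold broth microdilution MIC in LB medium (pH 7.0). Compounds dissolved in DMSO, serially diluted to eight levels (11.0−0.086 mg/mL), then each diluted 10-fold in medium (1.1−0.0086 mg/mL). 10 μL of this added to 100 μL of bacteria at 1 × 10^6 cfu/mL. Incubated 24 h at 28 °C. MTT added for 4 h, wells emptied, DMSO added, absorbance read at 570 nm.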
In general terms: Dilution methods test growth across graded concentrations, often in twofold steps.

In assay [2] the test system is Candida parapsilosis. As to the kind of experiment: Antifungal activity against Candida parapsilosis ATCC 22019 after 48 hrs by MTT based microbroth dilution assay. The format is functional. The settings on record: Lodderomyces parapsilosis, ATCC 22019, 48 h. The procedure, abridged: (§2)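 MIC by broth microdilution in RPMI-1640 with NaHCO3 and MOPS, pH 7.0. DMSO stocks were 2-fold serially diluted to eight levels, then 10-fold in medium (1.1–0.0086 mg/mL). 10 µL was added to 100 µL yeast suspension: C. albicans and C. parapsilosis at 2 × 10^3 cfu/mL for 48 h; C. neoformans at 5 × 10^4 cfu/mL for 72 h; all at 28 °C. MTT added for 4 h, DMSO solubilization, A570.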

Assay [3] relates to Cryptococcus neoformans. Put plainly: Antifungal activity against Cryptococcus neoformans ATCC 208821 after 72 hrs by MTT based microbroth dilution assay. Type of assay: functional. To be noted: ATCC 208821, 72 h. The procedure, abridged:
as §2

The subject of assay [4] is Candida albicans. Put plainly: Antifungal activity against Candida albicans ATCC MYA-2876 after 48 hrs by MTT based microbroth dilution assay. Type of assay: functional. To be noted: ATCC MYA-2876, 48 h. In a few lines:
as §2

The subject of assay [5] is Caco-2. Put plainly: Cytotoxicity against human Caco2 cells assessed as reduction in cell viability by MTT assay. The format is functional, cell-based. The procedure, abridged:
(§3)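 MTT viability assay in human cancer cell lines. IC50 was defined as a 50% reduction of absorbance relative to the control assay. Adriamycin served as the positive control.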
(Tetrazolium dyes change colour on reduction, which living cells bring about.)

The test system of assay [6] is NCI-H460. Put plainly: Cytotoxicity against human NCI-H460 cells assessed as reduction in cell viability by MTT assay. The format is functional, cell-based. The procedure, abridged: as §3
In assay [7] the test system is SMMC-7721. Put plainly: Cytotoxicity against human SMMC7721 cells assessed as reduction in cell viability by MTT assay. The format is functional, cell-based. In a few lines:
as §3

Assay [8] relates to BGC-823. As to the kind of experiment: Cytotoxicity against human BGC823 cells assessed as reduction in cell viability by MTT assay. Type of assay: functional, cell-based. In a few lines:
as §3

Assay [9] relates to Staphylococcus aureus. Put plainly: Antibacterial activity against Staphylococcus aureus ATCC 25923 after 24 hrs by MTT based microbroth dilution assay. Type of assay: functional. The settings on record: ATCC 25923, 24 h. In a few lines:
as §1

As a reminder, the MIC is the smallest concentration in the dilution series that meets the test's criterion for growth inhibition. A high value points to weaker potency. A word on the IC50: it is the concentration that inhibits the measured activity by half.

Regarding `O=C(O)c1cn(C2CC2)c2cc(N3CCNCC3)c(F)cc2c1=O` [CIPROFLOXACIN], in assay [1], the MIC was found to be 0.25 µg/mL (≈ 0.754 µM).

As for `CO/C1=C\C(C)=C\[C@@H](C)[C@@H](O)[C@@H](C)C/C(C)=C/C=C/[C@H](OC)[C@@H]([C@@H](C)[C@@H](O)[C@H](C)[C@@]2(O)C[C@@H](OC(=O)/C=C/C(=O)O)[C@H](C)[C@@H](C(C)C)O2)OC1=O`, the minimum inhibitory concentration (MIC) worked out at 1.56 µg/mL (≈ 2.16 µM) in [2]; 1.56 µg/mL (≈ 2.16 µM) in [3]; 1.56 µg/mL (≈ 2.16 µM) in [4]; 12.5 µg/mL (≈ 17.3 µM) in assay [1]; 12.5 µg/mL (≈ 17.3 µM) in [9]. Besides, the IC50 is 1.89 µM in assay [5], 3.43 µM in assay [6], 0.54 µM in assay [7] and 1.83 µM in assay [8].

As for `C[C@H]1CC[C@@H](O)[C@@]2(C)CCCC[C@]12O`, the minimum inhibitory concentration (MIC) is 3.13 µg/mL (≈ 15.8 µM) in [2], more than 100 µg/mL in assay [3] and 12.5 µg/mL (≈ 63 µM) in [4]. Moreover, the IC50 in assay [5] is 85.5 µM; in [6], more than 100 µM; in assay [7], 41.7 µM; in assay [8] it was 34.6 µM.
